Measurements: PMC5891368 (European journal of medicinal chemistry, 2018)
Entries after “also recorded” stand apart in the source; their conditions may differ.

Experiments:
MDA-MB-231 cells [1] = assay: cytotoxicity, cell viability; type: cell-based, human; conditions: MDA-MB-231 (CXCR4-positive); up to 10 μM; MTT
Procedure, shortened: (§1)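 Cells were seeded at 3000 per well in 96-well plates and grown 24 h at 37 °C in a CO2 incubator. They were then exposed at 37 °C to test compound or vehicle control. CellTiter 96AQ (MTT-type) reagent was added for a further 2 h, and absorbance was read at 490 nm.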

MCF-7 cells = assay: cytotoxicity, cell viability; type: cell-based; conditions: MCF-7 (CXCR4-positive); MTT; 72 h
Procedure, shortened: as §1

xylene-induced ear edema [2] = assay: xylene-induced ear edema model; type: in vivo, mouse; conditions: after treatment with compound
184A1N4 cells = assay: cytotoxicity, cell viability; type: cell-based; conditions: 184A1N4 (CXCR4-negative); MTT; 72 h
Procedure, shortened: as §1

SKBR3 cells = assay: cytotoxicity, cell viability; type: cell-based; conditions: SKBR3 (CXCR4-positive); MTT; 72 h
Procedure, shortened: as §1

phosphorylation of Akt = assay: Western blot, CXCL12 induced phosphorylation of Akt; type: cell-based; conditions: dose-dependent
Procedure, shortened: (§2)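 Rabbit monoclonal primaries (1:500, overnight, 4 °C) were phospho-Akt Ser473 with pan-Akt for Akt, and phospho-p44/42 MAPK Thr202/Tyr204 with total p44/42 for p44/42. Detection used HRP goat anti-rabbit (1:10000, 1 h) and enhanced chemiluminescence.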

AC1-ExR cells = assay: cytotoxicity, cell viability; type: cell-based; conditions: AC1-ExR (CXCR4-positive); MTT; 72 h
Procedure, shortened: as §1

MCF-10A cells = assay: cytotoxicity, cell viability; type: cell-based; conditions: up to 10 μM, MTT
[3] = tested on: phosphorylation of p44/42; assay: Western blot, CXCL12 induced phosphorylation of p44/42; type: cell-based
Procedure, shortened: as §2

xylene-induced ear edema [4] = conditions: mouse, in vivo; cited from earlier work
MDA-MB-231 cells [5] = assay: Matrigel invasion assay induced by CXCR4/CXCL12; type: cell-based; conditions: Homo sapiens, MDA-MB-231, 22 h, read-out: inhibition of Matrigel invasion
Procedure, shortened: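 MDA-MB-231 cells were pre-treated with test compound at 100 nM and then seeded in the top chamber of a Matrigel invasion chamber in serum-free medium. CXCL12α at 200 ng/mL in the bottom chamber served as chemoattractant. After 22 h in a humidified incubator, non-invading cells were swabbed off. Invading cells were methanol-fixed, stained with H&E and counted to give percent invasion.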

SMILES | antiproliferative activity / cytotoxicity (MDA-MB-231 cells [1]) | antiproliferative activity / cytotoxicity (MCF-7 cells) | number of inflammatory cells in inflammatory tissues (histological analysis) (xylene-induced ear edema [2]) | swollen volume and thickness of the mouse ear (histological analysis) (xylene-induced ear edema [2]) | antiproliferative activity / cytotoxicity (184A1N4 cells) | antiproliferative activity / cytotoxicity (SKBR3 cells) | active concentration for inhibition of Akt phosphorylation (phosphorylation of Akt) | antiproliferative activity / cytotoxicity (AC1-ExR cells) | antiproliferative activity / cytotoxicity (MCF-10A cells) | concentration suppressing phosphorylation of p44 [3] | toxicity in this animal model (xylene-induced ear edema [4]) | inhibition at 0.1 µM (MDA-MB-231 cells [5])
O=C(NCc1ccc(CNS(=O)(=O)c2ccccc2)cc1)c1ccc(CNc2ncccn2)cc1 [Compound 7a, N-(4-(phenylsulfonamidomethyl)benzyl)-4-((pyrimidin-2-ylamino)methyl)benzamide] | did not inhibit the proliferation; also recorded: no statistically significant differences | no statistically significant differences | significantly decreased | significantly reduced | no statistically significant differences | no statistically significant differences | 1 nM | no statistically significant differences | did not inhibit the proliferation | 0.1 nM |  | 
c1cc(CN2CCCNCCNCCCNCC2)ccc1CN1CCCNCCNCCCNCC1 [AMD3100] |  |  |  |  |  |  |  |  |  |  | serious toxicity | 55%
